Legend:
Assay type in all cases: functional, cell-based
H2981 cell line [1] = assay: Concentration resulting in 50% incorporation of [3H]thymidine compared to untreated control cells on H2981 human lung adenocarcinoma cells in the presence of 10 ug/mL Enterobacter cloacae P99 beta-lactamase (ECIbL); details: H2981, 1 h
Outline: (§1)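 H2981 cells in IMDM/10% FBS were seeded at 4000 or 8000 per well and left 18 h at 37 °C. Drug, ±EClbL, was given in RPMI/10% FBS over a concentration range for 1 h at 37 °C, then washed off and cells kept 18 h. [³H]thymidine (1 μCi/well) was pulsed 6 h (8000 cells) or 18 h (4000 cells).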

H2981 cell line [2] = assay: Escherichia coli TEM-1 beta-lactamase (ECbL) enzyme concentration required to achieve an IC50 value of compound on H2981 lung adenocarcinoma cells; details: Homo sapiens
Outline: (§2)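 H2981 cells were plated at 4000 or 8000/well and allowed to adhere 18 h at 37 °C. Prodrug was held fixed at 1 μM while β-lactamase was titrated. After 1 h at 37 °C, cells were washed and incubated 18 h. A [³H]thymidine pulse (1 μCi/well) followed, 6 h or 18 h depending on seeding.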

H2981 cell line [3] = assay: Bacillus cereus beta-lactamase (BCbL) enzyme concentration required to achieve an IC50 value of compound on H2981 lung adenocarcinoma cells; details: Homo sapiens; outline: as §2
H2981 cell line [4] = assay: Concentration resulting in 50% incorporation of [3H]thymidine compared to untreated control cells on H2981 human lung adenocarcinoma cells in the absence of Enterobacter cloacae P99 beta-lactamase (ECIbL); details: H2981, 1 h; outline: as §1
H2981 cell line [5] = assay: Enterobacter cloacae P99 beta-lactamase (ECIbL) enzyme concentration required to achieve an IC50 value of compound on H2981 lung adenocarcinoma cells; details: Homo sapiens; outline: as §2
H2981 cell line [6] = assay: Concentration resulting in 50% incorporation of [3H]thymidine compared to untreated control cells on H2981 human lung adenocarcinoma cells in the presence of doxorubicin; details: H2981, 1 h; outline: as §1
H2981 cell line [7] = assay: Cytotoxicity on H2981 Human lung adenocarcinoma cells.; outline: as §1

IC50 (H2981 cell line [1])	IC50 (H2981 cell line [2])	IC50 (H2981 cell line [3])	IC50 (H2981 cell line [4])	IC50 (H2981 cell line [5])	IC50 (H2981 cell line [6])	SMILES	IC50 (H2981 cell line [7])
450 nM	1.13 nM	1.58 nM	2500 nM	0.13 nM	460 nM	COc1cccc2c1C(=O)c1c(O)c3c(c(O)c1C2=O)C[C@@](O)(C(=O)CO)C[C@@H]3OC1CC(NC(=O)OCC2=C(C(=O)O)N3C(=O)[C@@H](NC(=O)CSC4OC(CO)C(O)C(O)C4O)[C@H]3SC2)C(O)C(C)O1 (some centres not stated)	–
470 nM	6.5 nM	1.13 nM	21900 nM	0.039 nM	480 nM	COc1cccc2c1C(=O)c1c(O)c3c(c(O)c1C2=O)C[C@@](O)(C(=O)CO)C[C@@H]3OC1CC(NC(=O)OCC2=C(C(=O)O)N3C(=O)[C@@H](NC(=O)CCCC(=O)O)[C@H]3SC2)C(O)C(C)O1 (some centres not stated)	–
550 nM	0.25 nM	0.21 nM	10300 nM	0.024 nM	560 nM	COc1cccc2c1C(=O)c1c(O)c3c(c(O)c1C2=O)C[C@@](O)(C(=O)CO)C[C@@H]3OC1CC(NC(=O)OCC2=C(C(=O)O)N3C(=O)[C@@H](NC(=O)Cc4cccs4)[C@H]3SC2)C(O)C(C)O1 (some centres not stated)	–

The next lines start with the compound.

SMILES	IC50 (H2981 cell line [1])	IC50 (H2981 cell line [2])	IC50 (H2981 cell line [3])	IC50 (H2981 cell line [4])	IC50 (H2981 cell line [5])	IC50 (H2981 cell line [6])	IC50 (H2981 cell line [7])
COc1cccc2c1C(=O)c1c(O)c3c(c(O)c1C2=O)C[C@@](O)(C(=O)CO)C[C@@H]3OC1CC(NC(=O)OCC2=C(C(=O)O)N3C(=O)[C@@H](NC(=O)Cc4ccccc4)[C@H]3SC2)C(O)C(C)O1 (some centres not stated)	750 nM	0.68 nM	0.25 nM	7400 nM	0.012 nM	550 nM	–
COc1cccc2c1C(=O)c1c(O)c3c(c(O)c1C2=O)C[C@@](O)(C(=O)CO)C[C@@H]3OC1CC(NC(=O)OCC2=C(C(=O)O)N3C(=O)[C@@H](N)[C@H]3SC2)C(O)C(C)O1 (some centres not stated)	430 nM	185 nM	24.9 nM	8200 nM	9.86 nM	460 nM	–
COc1cccc2c1C(=O)c1c(O)c3c(c(O)c1C2=O)C[C@@](O)(C(=O)CO)C[C@@H]3OC1CC(NC(=O)OCC2=C(C(=O)O)N3C(=O)[C@@H](NC(=O)C(c4ccccc4)S(=O)(=O)O)[C@H]3SC2)C(O)C(C)O1 (some centres not stated)	470 nM	22.7 nM	0.39 nM	14800 nM	5.65 nM	560 nM	–
COc1cccc2c1C(=O)c1c(O)c3c(c(O)c1C2=O)C[C@@](O)(C(=O)CO)C[C@@H]3O[C@H]1C[C@H](N)[C@H](O)[C@H](C)O1 [DOXORUBICIN]	–	–	–	–	–	–	500 nM
